Broadly, the IC50 is the concentration that inhibits the measured activity by half. The low end stands for greater potency in that assay, the high end for weaker potency in that assay. Usually inhibition stands for the change of the read-out against control, counted positive when it falls. A higher inhibition goes with a response far below the control. One may read the T/C as the result in the treated group divided by that in the control group, in per cent.

Consider six molecules from ChEMBL document CHEMBL1141747, “New bisbenzylisoquinolines, fatty acid amidic aporphines, and a protoberberine from Formosan Cocculus orbiculatus” (J Nat Prod, 2005).

Each structure is given as a SMILES string. Converted amounts (≈) assume the structure as drawn. A value given as a limit tells only on which side of the number the result lay.

Experiment [1] in a line: Cytotoxicity against human Hep3B cells. The experiment is classed as functional, cell-based, Hep 3B2.
The subject of experiment [2] is NUGC-3. In words: Cytotoxicity against human NUGC3 cells at 20 ug/mL. The experiment is classed as functional. A digest of the protocol: (§1)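 Samples were tested on the cells at two fixed concentrations, 20 and 4 µg/mL. The value is reported as percent inhibition at each concentration.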
The next experiment has as its system MCF7. In words: Cytotoxicity against human MCF7 cells. The experiment is classed as functional, cell-based.
A further experiment relates to HepG2. Put plainly: Cytotoxicity against human HepG2 cells. The experiment is classed as functional, cell-based.
Experiment [3] in a line: Cytotoxicity against human HONE1 cells at 20 ug/mL. The experiment is classed as functional. In short, it runs like this:
as §1

A further experiment has as its system P388. Put plainly: Antitumor activity against mouse P388 cells xenografted in mouse. The experiment is classed as functional.
Experiment [4] is described as follows: Cytotoxicity against human HONE1 cells at 4 ug/mL. The experiment is classed as functional. In short, it runs like this: as §1
In experiment [5] the test system is NUGC-3. In words: Cytotoxicity against human NUGC3 cells at 4 ug/mL. The experiment is classed as functional. A digest of the protocol: as §1
Another experiment deals with MDA-MB-231. In words: Cytotoxicity against human MDA-MB-231 cells. The experiment is classed as functional, cell-based.

With `COc1ccc2c(c1O)[C@]13CCN[C@@H](C2)C1C(OC)[C@@H](O)[C@@H](O)C3` (some centres not stated), the IC50 came to 2 µg/mL (≈ 5.96 µM) in experiment [1], 2 µg/mL (≈ 5.96 µM) in the experiment with MCF7, 2 µg/mL (≈ 5.96 µM) with HepG2 and 1.2 µg/mL (≈ 3.58 µM) in the experiment with MDA-MB-231. Besides, the inhibition at 20 µg/mL was 96% with NUGC-3 [2] and 84% in [3]. Besides, the T/C in the experiment on P388 is 166%. Also, the inhibition at 4 µg/mL (in [4]; with NUGC-3 [5]) was 82% in each case.

Consider `COc1cc2c(c(OC)c1OC)CCN1C(=O)c3c(ccc(OC)c3OC)C[C@@H]21`, for which the half-maximal inhibitory concentration (IC50) was over 30 µg/mL in experiment [1], over 30 µg/mL in the experiment with MCF7, 23.5 µg/mL (≈ 58.8 µM) in the experiment on HepG2 and over 30 µg/mL with MDA-MB-231.

Turning to `COc1ccc2cc1Oc1ccc(cc1)C[C@H]1c3cc(O)c(c(OC)c3CC[N+]1(C)C)Oc1cc3c(cc1OC)CC[N+](C)=C3C2.[Cl-].[Cl-]`, the IC50 (in experiment [1]; in the experiment on MCF7; in the experiment with HepG2; with MDA-MB-231) was over 30 µg/mL in each case.

`COc1cc2c3c4c1Oc1cc5c(cc1O4)C(=NCC5)Cc1ccc(O)c(c1)Oc1ccc(cc1)C[C@@H]3N(C)CC2` [DEHYDROAPATELINE]: the IC50 in [1] was determined as 4.82 µg/mL (≈ 8.82 µM); with MCF7, 16.3 µg/mL (≈ 29.8 µM); with HepG2, 3.61 µg/mL (≈ 6.6 µM); in the experiment with MDA-MB-231, 4.71 µg/mL (≈ 8.62 µM). The inhibition at 20 µg/mL (in the experiment with NUGC-3 [2]; in experiment [3]) was 98% in each case. The inhibition at 4 µg/mL (in [4]; with NUGC-3 [5]) was 0% in each case.

On to `COc1ccc2cc1Oc1ccc(cc1)C[C@H]1c3c(cc(OC)c4c3Oc3cc5c(cc3O4)CCN(C)[C@H]5C2)CCN1C` [ISOTRILOBINE], for which the half-maximal inhibitory concentration (IC50) in experiment [1] was found to be 0.75 µg/mL (≈ 1.3 µM); in the experiment on MCF7, 3.9 µg/mL (≈ 6.76 µM); in the experiment on HepG2, 0.6 µg/mL (≈ 1.04 µM); in the experiment with MDA-MB-231, 1.6 µg/mL (≈ 2.77 µM). In addition, the inhibition at 20 µg/mL (in the experiment on NUGC-3 [2]; in experiment [3]) was 100% throughout. In addition, the inhibition at 4 µg/mL in experiment [4] was 79%; in the experiment on NUGC-3 [5] it was 0%.

For `CC(=O)O[C@H]1C(=O)[C@@]2(C)[C@H]([C@H](OC(=O)c3ccccc3)[C@]3(O)C[C@H](OC(=O)[C@H](O)[C@@H](NC(=O)c4ccccc4)c4ccccc4)C(C)=C1C3(C)C)[C@]1(OC(C)=O)CO[C@@H]1C[C@@H]2O` [PACLITAXEL], the concentration for half-maximal inhibition (IC50) came to 0.08 µg/mL (≈ 0.0937 µM) in [1], 0.14 µg/mL (≈ 0.164 µM) with MCF7, 0.18 µg/mL (≈ 0.211 µM) in the experiment on HepG2 and 0.12 µg/mL (≈ 0.141 µM) with MDA-MB-231.
